Results as given in ChEMBL document CHEMBL1125756, “Synthesis and antiarrhythmic activity of alpha-[(diarylmethoxy)methyl]-1-piperidineethanols” (1991).

Assays:
Canis familiaris [1] = experiment: […] at the end of the dose.(5 mg/kg was given intravenously over a 5-min period in normal dogs.); format: functional, Canis lupus familiaris
Canis familiaris [2] = experiment: Percent of normal beats after 5 mg/kg given over 5 min by i.v. infusion.; format: functional, Canis lupus familiaris; settings: route intravenous
Procedure, shortened: (§1)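 Coronary-artery-ligated dogs with ventricular arrhythmias received 5 mg/kg iv in 10–20 mL isotonic saline, infused over 5 min. Limb lead II ECG was monitored continuously for up to 6 h or until activity ended. Percent normal sinus beats was scored at control, end of dose, 20 min and 1 h. Results are mean ± SEM for n≥3 and mean ± SD for n=2.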

Canis familiaris [3] = experiment: Activity rating following 5 mg/kg i.v. administration.; settings: route intravenous
Canis familiaris [4] = experiment: Degree of tachycardia in conscious normal dogs.; format: functional, Canis lupus familiaris
Procedure, shortened: (§2)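 Conscious normal dogs, trained to sit quietly while sling-restrained, received 5 mg/kg iv over 5 min, as in the ligated-dog protocol. Heart rate came from continuous limb lead II ECG at control, end of dose, 20 min and 1 h. Dogs above 140 beats/min were followed until the rate fell to 140. Degree was graded severe ≥200, moderate 160–199, slight <160 with a rise ≥20, none ≤20 change. Duration was graded long >2 h, moderate 0.5–2 h, short <0.5 h.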

Canis familiaris [5] = experiment: […] 20 min after a dose of 5 mg/kg given intravenously over a 5-min period in normal dogs.; format: functional, Canis lupus familiaris; settings: route intravenous
Canis familiaris [6] = experiment: […] 1 h after a dose of 5 mg/kg given intravenously over a 5-min period in normal dogs.; format: functional, Canis lupus familiaris; settings: route intravenous
Canis familiaris [7] = experiment: Percent of normal beats 1 hr after 5 mg/kg given over 5 min by i.v. infusion.; format: functional, Canis lupus familiaris; settings: route intravenous; procedure, shortened: as §1
Canis familiaris [8] = experiment: Period of tachycardiac effect in conscious normal dogs; format: functional, Canis lupus familiaris
Procedure, shortened: (§3)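 Conscious normal dogs, trained to sit quietly while sling restrained, were given 5 mg/kg iv as an infusion over 5 min in isotonic saline. Heart rate came from continuous limb lead II ECG during a control period, at end of dose, and at 20 min and 1 h. Degree bands were ≥200, 160–199, and <160 beats/min after a rise of ≥20. Duration bands were >2 h, 0.5–2 h and <0.5 h. Two dogs were used.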

Canis familiaris [9] = experiment: Percent of normal beats 20 min after 5 mg/kg given over 5 min by i.v. infusion.; format: functional, Canis lupus familiaris; settings: route intravenous; procedure, shortened: as §1
Canis familiaris [10] = experiment: Period of tachycardiac effect in conscious normal dogs; 0.5-2; format: functional, Canis lupus familiaris; procedure, shortened: as §2
Canis familiaris [11] = experiment: Degree of tachycardia in conscious normal dogs; 160-199; format: functional, Canis lupus familiaris; procedure, shortened: as §3
Canis familiaris [12] = experiment: […] 1 h after a dose of 5 mg/kg given intravenously over a 5-min period […].; format: functional, Canis lupus familiaris; settings: route intravenous
Procedure, shortened: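 Dogs with coronary artery ligation and ventricular arrhythmia received 5 mg/kg iv in 10–20 mL isotonic saline, infused over 5 min. Limb lead II ECG was monitored continuously for up to 6 h. Percent normal sinus beats was scored at control, at end of dose, and at 20 min and 1 h. Values are mean ± SEM for three or more animals and mean ± SD for two.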

Canis familiaris [13] = experiment: Degree of tachycardiac effect in conscious normal dogs

How did the Heart rate (Canis familiaris [1]) turn out when `COc1ccccc1C(OCC(O)CN1C(C)CCCC1C)c1ccccc1OC` (configuration not stated) was run?
The Heart rate was 234 beats min-1.

And the Normal beats (Canis familiaris [2])?
The Normal beats was 100%.

And the Activity rating (Canis familiaris [3])?
Its Activity rating is 57.

What about the Rating (Canis familiaris [4]) of the same compound?
Its Rating is greater than 200 beats min-1.

What about the Heart rate (Canis familiaris [5]) of the same compound?
Its Heart rate is 232 beats min-1.

What about the Heart rate (Canis familiaris [6]) of the same compound?
Its Heart rate is 232 beats min-1.

And the Normal beats (Canis familiaris [7])?
Its Normal beats is 33%.

What about the Rating (Canis familiaris [8]) of the same compound?
The Rating was greater than 2 h.

What about the Normal beats (Canis familiaris [9]) of the same compound?
The Normal beats was 62%.

Which results are given for `CCN(CC)CC(=O)Nc1c(C)cccc1C.Cl`?
Normal beats (Canis familiaris [2]): 86%; Activity rating (Canis familiaris [3]): 20; Normal beats (Canis familiaris [7]): 9%; Normal beats (Canis familiaris [9]): 23%

With `CC1CCC(C)N1CC(O)COC(c1ccccc1)c1ccccc1` (configuration not stated) as the compound, how does the Heart rate (Canis familiaris [1]) read?
The Heart rate was 140 beats min-1.

What about the Normal beats (Canis familiaris [2]) of the same compound?
Its Normal beats is 96%.

What about the Activity rating (Canis familiaris [3]) of the same compound?
Its Activity rating is 36.

What about the Rating (Canis familiaris [4]) of the same compound?
The Rating was less than 160 beats min-1.

What about the Heart rate (Canis familiaris [5]) of the same compound?
Its Heart rate is 117 beats min-1.

What about the Heart rate (Canis familiaris [6]) of the same compound?
The Heart rate was 102 beats min-1.

What about the Normal beats (Canis familiaris [7]) of the same compound?
The Normal beats was 12%.

And the Rating (Canis familiaris [10])?
Its Rating is 0.5 h.

And the Normal beats (Canis familiaris [9])?
Its Normal beats is 39%.

Which results are given for `CC(OCC(O)CN1C(C)CCCC1C)c1ccccc1` (configuration not stated)?
Heart rate (Canis familiaris [1]): 156 beats min-1; Normal beats (Canis familiaris [2]): 62%; Activity rating (Canis familiaris [3]): 13; Rating (Canis familiaris [4]): <160 beats min-1; Heart rate (Canis familiaris [5]): 101 beats min-1; Heart rate (Canis familiaris [6]): 144 beats min-1; Normal beats (Canis familiaris [7]): 11%; Rating (Canis familiaris [8]): >2 h; Normal beats (Canis familiaris [9]): 16%

`CC1CCCC(C)N1CC(O)CNC(c1ccccc1)c1ccccc1.Cl.Cl` (configuration not stated) was tested. Which Heart rate (Canis familiaris [1]) did it give?
Its Heart rate is 141 beats min-1.

What about the Normal beats (Canis familiaris [2]) of the same compound?
The Normal beats was 92%.

What about the Activity rating (Canis familiaris [3]) of the same compound?
Its Activity rating is 44.

What about the Rating (Canis familiaris [4]) of the same compound?
Its Rating is less than 160 beats min-1.

What about the Heart rate (Canis familiaris [5]) of the same compound?
The Heart rate was 132 beats min-1.

What about the Heart rate (Canis familiaris [6]) of the same compound?
The Heart rate was 122 beats min-1.

And the Normal beats (Canis familiaris [7])?
The Normal beats was 30%.

And the Rating (Canis familiaris [8])?
The Rating was less than 0.5 h.

And the Normal beats (Canis familiaris [9])?
Its Normal beats is 47%.

How did the Heart rate (Canis familiaris [1]) turn out when `Cc1ccccc1C(OCC(O)CN1C(C)CCCC1C)c1ccccc1` (configuration not stated) was run?
Its Heart rate is 153 beats min-1.

What about the Normal beats (Canis familiaris [2]) of the same compound?
The Normal beats was 87%.

And the Activity rating (Canis familiaris [3])?
Its Activity rating is 68.

What about the Heart rate (Canis familiaris [5]) of the same compound?
The Heart rate was 153 beats min-1.

And the Heart rate (Canis familiaris [6])?
Its Heart rate is 134 beats min-1.

And the Normal beats (Canis familiaris [7])?
The Normal beats was 81%.

What about the Rating (Canis familiaris [11]) of the same compound?
The Rating was 160 beats min-1.

And the Rating (Canis familiaris [10])?
Its Rating is 0.5 h.

And the Normal beats (Canis familiaris [9])?
The Normal beats was 71%.

`CC1CCCC(C)N1CC(O)CSC(c1ccccc1)c1ccccc1` (configuration not stated) was tested. Which Heart rate (Canis familiaris [1]) did it give?
Its Heart rate is 185 beats min-1.

And the Normal beats (Canis familiaris [2])?
Its Normal beats is 95%.

And the Activity rating (Canis familiaris [3])?
The Activity rating was 51.

What about the Heart rate (Canis familiaris [5]) of the same compound?
Its Heart rate is 148 beats min-1.

What about the Normal beats (Canis familiaris [7]) of the same compound?
The Normal beats was 42%.

What about the Rating (Canis familiaris [11]) of the same compound?
Its Rating is 160 beats min-1.

And the Rating (Canis familiaris [8])?
Its Rating is less than 0.5 h.

What about the Normal beats (Canis familiaris [9]) of the same compound?
The Normal beats was 49%.

What about the Heart rate (Canis familiaris [12]) of the same compound?
Its Heart rate is 148 beats min-1.

How did the Normal beats (Canis familiaris [2]) turn out when `Cc1ccccc1C(OCC(O)CN1CCCCC1)c1ccccc1C.O=C(O)C(=O)O` (configuration not stated) was run?
The Normal beats was 79%.

What about the Activity rating (Canis familiaris [3]) of the same compound?
Its Activity rating is 21.

What about the Normal beats (Canis familiaris [7]) of the same compound?
Its Normal beats is 16%.

What about the Normal beats (Canis familiaris [9]) of the same compound?
The Normal beats was 31%.

How did the Heart rate (Canis familiaris [1]) turn out when `CC1CCCC(C)N1CC(O)COC(c1ccccc1)c1ccccc1` (configuration not stated) was run?
The Heart rate was 172 beats min-1.

What about the Normal beats (Canis familiaris [2]) of the same compound?
The Normal beats was 88%.

What about the Activity rating (Canis familiaris [3]) of the same compound?
The Activity rating was 56.

And the Heart rate (Canis familiaris [5])?
The Heart rate was 171 beats min-1.

And the Heart rate (Canis familiaris [6])?
Its Heart rate is 150 beats min-1.

And the Normal beats (Canis familiaris [7])?
The Normal beats was 53%.

And the Rating (Canis familiaris [11])?
Its Rating is 160 beats min-1.

What about the Rating (Canis familiaris [10]) of the same compound?
The Rating was 0.5 h.

And the Normal beats (Canis familiaris [9])?
The Normal beats was 67%.

What does the source list for `CC1CCCC(C)[N+]1(C)CC(O)COC(c1ccccc1)c1ccccc1.[Cl-]` (configuration not stated)?
Heart rate (Canis familiaris [1]): 167 beats min-1; Normal beats (Canis familiaris [2]): 15%; Activity rating (Canis familiaris [3]): 15; Heart rate (Canis familiaris [5]): 152 beats min-1; Heart rate (Canis familiaris [6]): 101 beats min-1; Normal beats (Canis familiaris [7]): 28%; Rating (Canis familiaris [11]): 160 beats min-1; Rating (Canis familiaris [8]): <0.5 h; Normal beats (Canis familiaris [9]): 33%

How did the Heart rate (Canis familiaris [1]) turn out when `CN(C)CC(O)COC(c1ccccc1)c1ccccc1.Cl` (configuration not stated) was run?
The Heart rate was 121 beats min-1.

What about the Normal beats (Canis familiaris [2]) of the same compound?
The Normal beats was 61%.

And the Activity rating (Canis familiaris [3])?
The Activity rating was 19.

What about the Heart rate (Canis familiaris [5]) of the same compound?
The Heart rate was 115 beats min-1.

And the Heart rate (Canis familiaris [6])?
The Heart rate was 110 beats min-1.

What about the Normal beats (Canis familiaris [7]) of the same compound?
The Normal beats was 15%.

What about the Normal beats (Canis familiaris [9]) of the same compound?
Its Normal beats is 25%.

What about the Rating (Canis familiaris [13]) of the same compound?
The Rating was less than 20 beats min-1.

For `Cc1ccccc1C(OCC(O)CN1C(C)CCCC1C)c1ccccc1C` (configuration not stated), which Heart rate (Canis familiaris [1]) is on record?
The Heart rate was 153 beats min-1.

What about the Normal beats (Canis familiaris [2]) of the same compound?
Its Normal beats is 87%.

What about the Activity rating (Canis familiaris [3]) of the same compound?
The Activity rating was 51.

What about the Rating (Canis familiaris [4]) of the same compound?
The Rating was less than 160 beats min-1.

What about the Heart rate (Canis familiaris [5]) of the same compound?
The Heart rate was 113 beats min-1.

What about the Heart rate (Canis familiaris [6]) of the same compound?
Its Heart rate is 142 beats min-1.

And the Normal beats (Canis familiaris [7])?
Its Normal beats is 50%.

And the Rating (Canis familiaris [8])?
Its Rating is less than 0.5 h.

What about the Normal beats (Canis familiaris [9]) of the same compound?
The Normal beats was 68%.

Which results are given for `Cc1cccc(C)c1C(OCC(O)CN1C(C)CCCC1C)c1c(C)cccc1C` (configuration not stated)?
Normal beats (Canis familiaris [2]): 49%; Activity rating (Canis familiaris [3]): 47; Normal beats (Canis familiaris [7]): 54%; Normal beats (Canis familiaris [9]): 76%

Which results are given for `C[N+](C)(C)CC(O)COC(c1ccccc1)c1ccccc1` (configuration not stated)?
Heart rate (Canis familiaris [1]): 242 beats min-1; Normal beats (Canis familiaris [2]): 52%; Activity rating (Canis familiaris [3]): 9; Rating (Canis familiaris [4]): >200 beats min-1; Heart rate (Canis familiaris [5]): 135 beats min-1; Heart rate (Canis familiaris [6]): 118 beats min-1; Normal beats (Canis familiaris [7]): 0%; Rating (Canis familiaris [10]): 0.5 h; Normal beats (Canis familiaris [9]): 1%

How did the Normal beats (Canis familiaris [2]) turn out when `Cc1ccccc1C(OCC(O)CN1CCCCC1C)c1ccccc1C.O=C(O)C(=O)O` (configuration not stated) was run?
The Normal beats was 49%.

And the Activity rating (Canis familiaris [3])?
The Activity rating was 36.

And the Normal beats (Canis familiaris [7])?
Its Normal beats is 24%.

And the Normal beats (Canis familiaris [9])?
The Normal beats was 44%.

Which results are given for `CCN(CC)CCNC(=O)c1ccc(N)cc1.Cl` [PROCAINAMIDE HYDROCHLORIDE]?
Normal beats (Canis familiaris [2]): 72%; Activity rating (Canis familiaris [3]): 52; Normal beats (Canis familiaris [7]): 34%; Normal beats (Canis familiaris [9]): 66%

With `Cc1cccc(C)c1C(OCC(O)CN1C(C)CCCC1C)c1ccccc1` (configuration not stated) as the compound, how does the Normal beats (Canis familiaris [2]) read?
Its Normal beats is 60%.

What about the Activity rating (Canis familiaris [3]) of the same compound?
The Activity rating was 8.

And the Normal beats (Canis familiaris [7])?
Its Normal beats is 16%.

And the Normal beats (Canis familiaris [9])?
The Normal beats was 19%.
